The list is not random: actives were taken first. Their share in the collection is about 3.4%.
GPR7 antag: blocks human GPR7 receptor signaling | GPR7-expressing cells, fluorescence antagonist assay | inhibition, % at 4.4 µM | 290,000 tested, 1.1% active | AID 1861; in the data active = inhibition above about 16%, passing the limit was not always enough;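 also: cells stimulated with the agonist NPW; 0% = agonist with vehicle and 100% = vehicle without agonist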
TAAR1 antag: human TAAR1 antagonism. CHO RD-HGA16 TAAR1, Fluo-8 calcium fluorescence, antagonist. inhibition, % at 3 µM. 360,000 tested, 1.5% active;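 active = inhibition above a per-plate cutoff, the mean inhibition of test compounds on that plate plus 3 SD, cut at about 49% in these data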;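 also: 0% = DMSO plus EC80 beta-PEA response and 100% = DMSO alone without agonist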
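Assay system: CHO-derived RD-HGA16 cells stably expressing human TAAR1 plus Gα16. Timing: 140 s kinetic read after compound, 140 s after agonist. Technique: kinetic Fluo-8 calcium fluorescence measurement. Measure: % inhibition of agonist calcium response.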
zfTRPN1 agonist: activates the zebrafish TRPN1 channel; HEK293 zebrafish TRPN1-YFP, Fluo-8 calcium fluorescence; 100% = response to 87 µM carbachol; activation, % at 3 µM; 220,000 tested, 0.18% active; AID 1424;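 active = activation above its plate's cutoff, the mean activation of test wells on that plate plus 3 SD, cut at about 19% in these data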;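 also: 0% = DMSO alone and 100% = 87 µM carbachol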
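Control set: carbachol 87 µM as high control, DMSO as low control; system: HEK293 stable line with zebrafish TRPN1-YFP; read-out: % activation versus carbachol response; detection: intracellular calcium fluorescence with Fluo-8; doses: single test compound dose, 3 µM nominal, 0.3% DMSO; schedule: dye 1 h 37 °C plus 30 min RT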
TAAR1 ag: human TAAR1 agonism | 360,000 tested, 0.99% active | activation, % at 3 µM | CHO RD-HGA16 TAAR1, Fluo-8 calcium fluorescence; vehicle wells 0%, saturating PEA agonist 100%;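 active = activation above the mean activation of all test compounds in the run plus 3 SD, cut at about 38% in these data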
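Test system: RD-HGA16 (CHO) cells co-expressing Gα16 and hTAAR1 / Benchmarks: DMSO vehicle as 0%, PEA at EC100 as 100% / Repeats: no replicates (n 1) / Measure: % activation from peak over basal fluorescence ratio, DMSO-to-PEA scaled / Timing: 17-24 h plating, Fluo-8 75 min 37 °C, 30 min RT / Technique: kinetic Fluo-8 calcium fluorescence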
TRPML3 agonist: activates the human TRPML3 channel; Q8TDD5; HEK293 TRPML3-YFP, Fluo-8 calcium fluorescence; 100% = the carbachol control signal; activation, % at 3 µM; 220,000 tested, 0.29% active;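 active = activation above its plate's cutoff, the mean activation of the plate's test wells plus 3 SD, cut at about 12% in these data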;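 also: 0% = DMSO only wells and 100% = carbachol wells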
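Material: HEK293 cells stably carrying human TRPML3-YFP; compound dosing: single dose, 3 µM final nominal compound, 0.3% DMSO final; incubation: 1-h 37 °C dye load, 5-s basal, 120-s post-compound reads; technique: Fluo-8 intracellular calcium fluorescence, excitation 470-495 nm, emission 515-575 nm; read-out basis: percent activation from peak-to-basal fluorescence ratio, scaled between DMSO and carbachol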
LANA-H2B inh: blocks KSHV LANA binding to histone H2A/H2B | AID 2629 | Q9QR71 | 320,000 tested, 0.6% active | inhibition, % (no concentration beside the values) | cell-free LANA-H2A/H2B peptide, fluorescence polarization; in the data active = inhibition mostly above about 10%, no sharp cut-off; inactive = mostly below about 6.7%
Target sequence (Q9QR71 whole entry, looked up): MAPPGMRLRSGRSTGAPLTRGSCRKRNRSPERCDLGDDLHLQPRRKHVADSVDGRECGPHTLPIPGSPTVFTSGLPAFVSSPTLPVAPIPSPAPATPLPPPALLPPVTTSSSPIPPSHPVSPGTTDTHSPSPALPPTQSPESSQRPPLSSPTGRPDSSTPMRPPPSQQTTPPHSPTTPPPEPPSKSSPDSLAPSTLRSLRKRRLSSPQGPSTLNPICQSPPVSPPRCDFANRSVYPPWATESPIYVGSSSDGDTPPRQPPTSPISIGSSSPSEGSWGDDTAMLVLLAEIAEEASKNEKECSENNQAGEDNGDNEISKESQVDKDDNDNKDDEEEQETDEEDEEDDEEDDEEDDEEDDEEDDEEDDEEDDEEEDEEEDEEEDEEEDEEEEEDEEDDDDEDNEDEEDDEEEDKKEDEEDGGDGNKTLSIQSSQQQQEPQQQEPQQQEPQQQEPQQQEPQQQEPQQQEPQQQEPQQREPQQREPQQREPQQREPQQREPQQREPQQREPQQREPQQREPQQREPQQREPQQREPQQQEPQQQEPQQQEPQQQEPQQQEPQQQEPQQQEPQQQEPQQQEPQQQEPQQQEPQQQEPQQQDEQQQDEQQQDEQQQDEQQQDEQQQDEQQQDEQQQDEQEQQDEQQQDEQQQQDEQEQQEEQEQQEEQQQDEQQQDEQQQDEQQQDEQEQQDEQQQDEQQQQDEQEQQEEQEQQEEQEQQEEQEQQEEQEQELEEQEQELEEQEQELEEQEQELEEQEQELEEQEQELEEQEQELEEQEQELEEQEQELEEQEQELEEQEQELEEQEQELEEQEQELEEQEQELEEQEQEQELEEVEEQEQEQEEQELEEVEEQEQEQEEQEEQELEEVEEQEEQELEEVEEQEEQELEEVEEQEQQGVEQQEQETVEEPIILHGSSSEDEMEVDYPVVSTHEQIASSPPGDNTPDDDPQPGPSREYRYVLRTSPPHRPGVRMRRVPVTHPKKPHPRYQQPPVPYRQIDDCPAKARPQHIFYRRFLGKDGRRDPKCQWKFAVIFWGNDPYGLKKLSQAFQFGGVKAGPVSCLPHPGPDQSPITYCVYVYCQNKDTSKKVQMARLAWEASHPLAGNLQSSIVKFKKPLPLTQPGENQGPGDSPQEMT
TAAR1 ag conf: confirmation of human TAAR1 agonists | shares compounds with TAAR1 ag | CHO RD-HGA16 TAAR1, Fluo-8 calcium fluorescence; scaled: DMSO 0%, maximal phenethylamine 100% | activation, % at 3 µM | 2,400 tested, 82% active | AID 651783;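 active = activation above a cutoff set at the run's mean compound activation plus 3 SD, cut at about 39% in these data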
Ga16 ag counter: nonselective agonist in parental cells, TAAR1 agonist counter-screen; shares compounds with TAAR1 ag; CHO-Ga16 parental, Fluo-8 calcium fluorescence; normalized to maximal ATP response, DMSO zero; activation, % at 3 µM; 2,400 tested, 50% active;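 active = activation above the run cutoff, the mean activation over all tested wells plus 3 SD, cut at about 12% in these data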;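 also: 0% = DMSO wells and 100% = maximal ATP response on the peak over basal ratio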
TAAR1 desens: TAAR1 response desensitization, agonist counter-screen | CHO RD-HGA16 hTAAR1, Fluo-8 calcium, beta-PEA response inhibition | shares compounds with TAAR1 ag | inhibition, % at 3 µM | AID 651951 | 2,400 tested, 46% active;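 active = inhibition above the run cutoff, the mean inhibition of all test compounds plus 3 SD, cut at about 49% in these data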;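 also: beta-PEA stimulus applied at its EC80; loss of beta-PEA calcium signal after compound pretreatment read as receptor desensitization; 0% = DMSO with beta-PEA at EC80 and 100% = DMSO alone without agonist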
Ga16 antag count: nonselective Ga16 antagonism, counter-screen; CHO-Ga16 ATP-induced calcium, Fluo-8 fluorescence; inhibition, % at 3 µM; 2,400 tested, 39% active; shares compounds with TAAR1 ag;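 active = inhibition above the plate's mean compound inhibition plus 3 SD, computed per plate, cut at about 22% in these data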;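 also: 0% = EC80 ATP with DMSO and 100% = DMSO wells without ATP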
Active calls of the source: *; . = no result given; ! = a repeat was not active.

SMILES	GPR7 antag	TAAR1 antag	zfTRPN1 agonist	TAAR1 ag	TRPML3 agonist	LANA-H2B inh	TAAR1 ag conf	Ga16 ag counter	TAAR1 desens	Ga16 antag count
Cc1ccccc1OP(=O)(Oc1ccccc1C)N1CCOCC1	.	-15	.	0	.	.	.	.	.	.
C/C(=C\c1ccc(N(C)C)cc1)[N+](=O)[O-]	5	13	2	16	2	-7	.	.	.	.
CCCOc1ccccc1OCC(=O)N1CCN(CC(=O)N2CCOCC2)CC1	.	-15	.	2	.	.	.	.	.	.
Cn1cccc1CNCCc1ccc(F)cc1	-3	32	0	49*	1	1	82*	9	54*	7
COc1cc(CC(C)N)c(OC)cc1I (stereo not given)	.	-10	.	40*!	.	-4	39*	0	15	12
CNc1ccc2oc(C[C@H]3O[C@@]4(CC[C@H]3C)O[C@H]([C@H](C)C(=O)c3ccc[nH]3)[C@H](C)C[C@H]4C)nc2c1C(=O)O	.	106*	.	198*	.	-4	184*	146*	107*	101*
Cc1ccccc1CCNCc1cc2cccc(C)c2[nH]c1=O	-5	86*	.	108*	.	5	112*	17*	98*	7
O=[N+]([O-])c1ccc(N(CCO)CCO)c2c1no[n+]2[O-]	.	-1	.	6	.	.	.	.	.	.
CN1/C(=C\C=C2C(=O)NC(=O)NC2=O)C(C)(C)c2ccccc21	6	34	42*	86*	17*	-6	21	27*	22	25*
O=C(NCCN1CCC2(CC1)C(=O)NCN2c1ccccc1)c1ccc2ccccc2c1	.	105*	.	112*	.	.	91*	66*	107*	101*
O=C1NC(=O)N(c2ccccc2)C(=O)/C1=C/C=C/c1ccco1	-6	40	2	57*	3	4	30	13*	22	2
COc1ccc(CCNCc2ccncc2)cc1	2	0	1	46*	0	0	67*	3	28	5
COc1cccc(C)c1NC1=NCCO1	.	61*	.	87*	.	.	92*	1	87*	-3
COc1ccc(CNCCc2c[nH]c3ccccc23)c(OC)c1OC	-2	14	.	1	.	1	.	.	.	.
CCCCCCCCn1sccc1=O	.	2	.	20	.	-43	.	.	.	.
O=C1NC(=O)C(=Cc2ccc(-c3ccc(F)cc3O)o2)C(=O)N1	11	85*	.	105*	.	0	109*	61*	88*	68*
c1ccc(C(c2ccccc2)c2ccncc2)cc1	.	-9	.	5	.	.	.	.	.	.
COc1ccc(OC(=O)N(C)C[C@H]2OCc3cnnn3CCCC(=O)N([C@@H](C)CO)C[C@@H]2C)cc1	.	-19	.	3	.	.	.	.	.	.
c1ccc2c(NC3=NCCS3)cccc2c1	-5	-1	-1	43*	-1	0	82*	15*	47	5

Screens deposited in PubChem by several laboratories.
